For series [1], the target named is T1, Glucagon-like peptide 1 receptor (Rattus norvegicus) (UniProt P32301).
T1 sequence (whole entry): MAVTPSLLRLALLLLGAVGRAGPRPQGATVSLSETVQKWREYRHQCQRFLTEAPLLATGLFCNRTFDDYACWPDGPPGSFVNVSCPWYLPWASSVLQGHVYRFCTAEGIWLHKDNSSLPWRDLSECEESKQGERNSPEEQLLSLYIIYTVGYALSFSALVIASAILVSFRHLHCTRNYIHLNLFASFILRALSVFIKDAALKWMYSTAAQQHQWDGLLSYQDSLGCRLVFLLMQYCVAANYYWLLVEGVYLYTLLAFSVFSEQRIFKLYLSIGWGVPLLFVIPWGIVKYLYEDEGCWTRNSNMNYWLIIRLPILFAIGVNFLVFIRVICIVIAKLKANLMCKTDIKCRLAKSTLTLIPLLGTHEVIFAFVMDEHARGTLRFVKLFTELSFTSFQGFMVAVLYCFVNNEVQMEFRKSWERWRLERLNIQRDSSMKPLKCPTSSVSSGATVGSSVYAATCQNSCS
The series can be described thus: Positive allosteric modulator activity at GLP-1R in rat INS1 beta-cells assessed potentiation of GLP-1(7-36)NH2 induced insulin secretion at 1 uM incubated for 30 mins in presence of 15 mM of glucose by ELISA. The series is classed as cell-based. Conditions: filed as positive allosteric modulator. Summed up:
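Rat INS-1 cells held in glucose-free medium for 1.5 h (100,000 cells/well). […] Medium was centrifuged at 4 °C and secreted insulin measured by ELISA.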

The target of series [2] is T2, Glucagon-like peptide 1 receptor (Rattus norvegicus, UniProt P32301).
T2 sequence (P32301 whole entry): T1 sequence (whole entry)
As to the kind of experiment: Positive allosteric modulator activity at GLP-1R in rat INS1 beta-cells assessed potentiation of GLP-1(7-36)NH2 induced insulin secretion incubated for 30 mins in presence of high glucose condition by ELISA. The series is classed as cell-based.

Series [3] can be described thus: Toxicity in Wistar rat assessed anxiety like behavior at 0.5 to 1 mg/kg, ip measured after 30 mins by elevated plus-maze analysis. Type of series: organism-based. Conditions: in vivo, 0.5 h, dose 0.5-1 mg/kg. A digest of the protocol:
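Male Wistar rats, naive to the maze, were handled for 7 days. Compound at 0.5 or 1 mg/kg ip in saline/DMSO (0.2%). 30 min after dosing, each rat was placed in the maze centre facing an open arm, and open-arm entries and % time in open arms were scored over 5 min. No retesting; 8 animals.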

The nature of series [4]: Effective permeability of compound in PBS buffer at pH 7.4 at 50 to 100 uM after 5 hrs by PAMPA. Type of series: ADME. As to conditions: pH 7.4, 5 h, dose 50-100 µM.
Series [5] can be described thus: Toxicity in Wistar rat assessed hypolocomotion at 0.5 to 1 mg/kg, ip measured after 30 mins by elevated plus-maze analysis. As to conditions: in vivo, 0.5 h.

Activity calls are given as the source filed them. The calls are words filed in the database; no cut-off is given here.

For the compound `FC(F)(F)c1ccc(-c2noc(CN3CCCCC3CCc3ccccn3)n2)cc1` (stereo unspecified), in series [1], the result was Active.

With `FC(F)(F)c1ccc(-c2noc(CN3CCCC(CN4CCOCC4)C3)n2)cc1` (stereo unspecified), the EC50 in series [2] was 8 pM. The Activity entry in series [3] and in series [5] was “Non-Toxic” each time. Besides, the Peff result in series [4] is “Active”.

For the compound `NC(=O)C1CCN(Cc2nc(-c3ccc(C(F)(F)F)cc3)no2)CC1`, the result in series [1] was Active.
